{
  "source": "paper PMC10772668",
  "about": "(Clinical and Translational Science, 2023)",
  "type_in_all_cases": "in vivo, human",
  "key": {"Safety, TEAEs, SAD": {"assay": "Safety, TEAEs, SAD", "in_short": "(§1)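 Safety population: all participants exposed to study drug, followed from first dose to the end‑of‑study visit. Assessments covered physical and neurological exams, AEs, SAEs and AESIs (seizure, ALT ≥2×ULN, QTc ≥500 ms, pregnancy, overdose). Lab, vital‑sign and 12‑lead/Holter ECG abnormalities were also recorded. Coding used MedDRA 23.1 (part 1) or 24.0 (part 2), with severity graded 1–4 per FDA guidance. Counts were summarised per dose group, with placebo pooled.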"}, "Safety, TEAEs, PK‐CSF": {"assay": "Safety, TEAEs, PK‐CSF", "conditions": "for ALT increase (AESI), one participant: PK‐CSF 10 mg", "in_short": "as §1"}, "Safety, TEAEs, MAD": {"assay": "Safety, TEAEs, MAD", "in_short": "as §1"}, "CYP3A4": {"system": "CYP3A4", "assay": "Plasma 4β‐hydroxycholesterol day 14/day 1 ratio", "conditions": "repeated doses up to 20 mg b.i.d.", "in_short": "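MAD healthy adults received oral capsules (10 or 20 mg q.d., 15 or 20 mg b.i.d.; fasted) or placebo for 14 days. Plasma 4β‑hydroxycholesterol was measured predose on day 1 and day 14, and day 14/day 1 ratios were calculated. Geometric mean of the log‑transformed ratio with 90% CI was obtained by analysis of covariance, per dose group and overall.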"}, "[1]": {"assay": "Overall safety and tolerability, all study parts", "in_short": "as §1"}},
  "data": [
    {"compound": "CC(C)(C(=O)N1CCOc2c(C#N)cncc2C1)C(F)F", "note": "[SAR443820]", "values": [
      {"measurement": "Any grade ≥3 TEAE, n (%)", "setting": "Safety, TEAEs, SAD; SAD 10 mg (n = 6)", "value": "0 n (%)"},
      {"measurement": "Any treatment‐emergent AESI, n (%)", "setting": "Safety, TEAEs, SAD; SAD 10 mg (n = 6)", "value": "0 n (%)"},
      {"measurement": "Any treatment‐emergent SAE, n (%)", "setting": "Safety, TEAEs, SAD; SAD 10 mg (n = 6)", "value": "0 n (%)"},
      {"measurement": "Any TEAE, n (%)", "setting": "Safety, TEAEs, SAD; SAD 20 mg (n = 6)", "value": "1 (16.7) n (%)"},
      {"measurement": "Any grade ≥3 TEAE, n (%)", "setting": "Safety, TEAEs, SAD; SAD 20 mg (n = 6)", "value": "0 n (%)"},
      {"measurement": "Any treatment‐emergent AESI, n (%)", "setting": "Safety, TEAEs, SAD; SAD 20 mg (n = 6)", "value": "0 n (%)"},
      {"measurement": "Any treatment‐emergent SAE, n (%)", "setting": "Safety, TEAEs, SAD; SAD 20 mg (n = 6)", "value": "0 n (%)"},
      {"measurement": "Any TEAE, n (%)", "setting": "Safety, TEAEs, SAD; SAD 30 mg (n = 6)", "value": "3 (50.0) n (%)"},
      {"measurement": "Any grade ≥3 TEAE, n (%)", "setting": "Safety, TEAEs, SAD; SAD 30 mg (n = 6)", "value": "0 n (%)"},
      {"measurement": "Any treatment‐emergent AESI, n (%)", "setting": "Safety, TEAEs, SAD; SAD 30 mg (n = 6)", "value": "0 n (%)"},
      {"measurement": "Any treatment‐emergent SAE, n (%)", "setting": "Safety, TEAEs, SAD; SAD 30 mg (n = 6)", "value": "0 n (%)"},
      {"measurement": "Any TEAE, n (%)", "setting": "Safety, TEAEs, SAD; SAD 40 mg (n = 6)", "value": "3 (50.0) n (%)"},
      {"measurement": "Any grade ≥3 TEAE, n (%)", "setting": "Safety, TEAEs, SAD; SAD 40 mg (n = 6)", "value": "0 n (%)"},
      {"measurement": "Any treatment‐emergent AESI, n (%)", "setting": "Safety, TEAEs, SAD; SAD 40 mg (n = 6)", "value": "0 n (%)"},
      {"measurement": "Any treatment‐emergent SAE, n (%)", "setting": "Safety, TEAEs, SAD; SAD 40 mg (n = 6)", "value": "0 n (%)"},
      {"measurement": "Any TEAE, n (%)", "setting": "Safety, TEAEs, PK‐CSF; PK-CSF 10 mg (n = 6)", "value": "4 (66.7) n (%)"},
      {"measurement": "Any grade ≥3 TEAE, n (%)", "setting": "Safety, TEAEs, PK‐CSF; PK-CSF 10 mg (n = 6)", "value": "0 n (%)"},
      {"measurement": "Any treatment‐emergent AESI, n (%)", "setting": "Safety, TEAEs, PK‐CSF; PK-CSF 10 mg (n = 6)", "value": "1 (16.7) n (%)"},
      {"measurement": "Any treatment‐emergent SAE, n (%)", "setting": "Safety, TEAEs, PK‐CSF; PK-CSF 10 mg (n = 6)", "value": "0 n (%)"},
      {"measurement": "Any TEAE, n (%)", "setting": "Safety, TEAEs, PK‐CSF; PK-CSF 40 mg (n = 6)", "value": "6 (100.0) n (%)"},
      {"measurement": "Any grade ≥3 TEAE, n (%)", "setting": "Safety, TEAEs, PK‐CSF; PK-CSF 40 mg (n = 6)", "value": "1 (16.7) n (%)"},
      {"measurement": "Any treatment‐emergent AESI, n (%)", "setting": "Safety, TEAEs, PK‐CSF; PK-CSF 40 mg (n = 6)", "value": "0 n (%)"},
      {"measurement": "Any treatment‐emergent SAE, n (%)", "setting": "Safety, TEAEs, PK‐CSF; PK-CSF 40 mg (n = 6)", "value": "1 (16.7) n (%)"},
      {"measurement": "ALT increase (AESI), one participant", "setting": "Safety, TEAEs, PK‐CSF; day 2", "value": 1.5, "unit": "ULN"},
      {"measurement": "ALT increase (AESI), one participant", "setting": "Safety, TEAEs, PK‐CSF; day 7 (end‐of‐study visit)", "value": 2.4, "unit": "ULN"},
      {"measurement": "Any TEAE, n (%)", "setting": "Safety, TEAEs, MAD; MAD 10 mg QD (n = 8)", "value": "4 (50.0) n (%)"},
      {"measurement": "Any grade ≥3 TEAE, n (%)", "setting": "Safety, TEAEs, MAD; MAD 10 mg QD (n = 8)", "value": "0 n (%)"},
      {"measurement": "Any treatment‐emergent AESI, n (%)", "setting": "Safety, TEAEs, MAD; MAD 10 mg QD (n = 8)", "value": "0 n (%)"},
      {"measurement": "Any treatment‐emergent SAE, n (%)", "setting": "Safety, TEAEs, MAD; MAD 10 mg QD (n = 8)", "value": "0 n (%)"},
      {"measurement": "Any TEAE, n (%)", "setting": "Safety, TEAEs, MAD; MAD 15 mg BID (n = 8)", "value": "6 (75.0) n (%)"},
      {"measurement": "Any grade ≥3 TEAE, n (%)", "setting": "Safety, TEAEs, MAD; MAD 15 mg BID (n = 8)", "value": "0 n (%)"},
      {"measurement": "Any treatment‐emergent AESI, n (%)", "setting": "Safety, TEAEs, MAD; MAD 15 mg BID (n = 8)", "value": "1 (12.5) n (%)"},
      {"measurement": "Any treatment‐emergent SAE, n (%)", "setting": "Safety, TEAEs, MAD; MAD 15 mg BID (n = 8)", "value": "0 n (%)"},
      {"measurement": "Concomitant AST increase, one participant", "setting": "Safety, TEAEs, MAD; MAD 15 mg b.i.d.", "value": 1.43, "unit": "ULN"},
      {"measurement": "ALT increase (AESI), one participant", "setting": "Safety, TEAEs, MAD; MAD 15 mg b.i.d., day 9", "value": 2.29, "unit": "ULN"},
      {"measurement": "ALT increase (AESI), one participant", "setting": "Safety, TEAEs, MAD; MAD 15 mg b.i.d., day 15 (24 h post last dosing)", "value": 2.71, "unit": "ULN"},
      {"measurement": "Any TEAE, n (%)", "setting": "Safety, TEAEs, MAD; MAD 20 mg BID (n = 8)", "value": "4 (50.0) n (%)"},
      {"measurement": "Any grade ≥3 TEAE, n (%)", "setting": "Safety, TEAEs, MAD; MAD 20 mg BID (n = 8)", "value": "0 n (%)"},
      {"measurement": "Any treatment‐emergent AESI, n (%)", "setting": "Safety, TEAEs, MAD; MAD 20 mg BID (n = 8)", "value": "0 n (%)"},
      {"measurement": "Any treatment‐emergent SAE, n (%)", "setting": "Safety, TEAEs, MAD; MAD 20 mg BID (n = 8)", "value": "0 n (%)"},
      {"measurement": "Any TEAE, n (%)", "setting": "Safety, TEAEs, MAD; MAD 20 mg QD (n = 8)", "value": "3 (37.5) n (%)"},
      {"measurement": "Any grade ≥3 TEAE, n (%)", "setting": "Safety, TEAEs, MAD; MAD 20 mg QD (n = 8)", "value": "0 n (%)"},
      {"measurement": "Any treatment‐emergent AESI, n (%)", "setting": "Safety, TEAEs, MAD; MAD 20 mg QD (n = 8)", "value": "0 n (%)"},
      {"measurement": "Any treatment‐emergent SAE, n (%)", "setting": "Safety, TEAEs, MAD; MAD 20 mg QD (n = 8)", "value": "0 n (%)"},
      {"measurement": "Potential for CYP3A4 induction", "setting": "CYP3A4", "value": "no potential for CYP3A4 induction"},
      {"measurement": "Most common AEs", "setting": "[1]; all study parts", "value": "dizziness (SAD) and headache (PK‐CSF and MAD)"},
      {"measurement": "Overall tolerability", "setting": "[1]; healthy participants, single doses up to 40 mg, repeated doses up to 20 mg b.i.d. for 14 days", "value": "generally safe and well‐tolerated"}
    ]}
  ]
}
